Hits are enriched below; roughly 3.7% of the tested compounds scored in any of these assays.
hERG protect = hERG rescue from dofetilide block, primary screen, cell-based, CHO-hERG, FluxOR thallium flux, dofetilide IC70 | activation (rescue from dofetilide block), less the hit threshold, % at 10 µM | dofetilide IC70 present | Voltage-gated inwardly rectifying potassium channel KCNH2 (Homo sapiens), Q12809 | AID 1511, 2009 | 310,000 tested, 0.51% active;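 active means activation above the mean of controls blocked by dofetilide plus 5 SD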;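 further: thallium influx through hERG after potassium depolarization seen as dye fluorescence rise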
KCNQ1 act = potentiators or activators of KCNQ1 channel, primary screen, cell-based, thallium flux, high-throughput | Potassium voltage-gated channel subfamily KQT member 1 (Homo sapiens), P51787 | CHO-K1 KCNQ1, thallium flux FluxOR fluorescence; stronger effect = higher value | B-score at 10 µM | 310,000 tested, 0.35% active;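 active means fluorescence ratio B-score, a plate-corrected score, at least three library SD, with initial intensity B-score within 5 SD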
Target sequence (P51787 whole entry, looked up): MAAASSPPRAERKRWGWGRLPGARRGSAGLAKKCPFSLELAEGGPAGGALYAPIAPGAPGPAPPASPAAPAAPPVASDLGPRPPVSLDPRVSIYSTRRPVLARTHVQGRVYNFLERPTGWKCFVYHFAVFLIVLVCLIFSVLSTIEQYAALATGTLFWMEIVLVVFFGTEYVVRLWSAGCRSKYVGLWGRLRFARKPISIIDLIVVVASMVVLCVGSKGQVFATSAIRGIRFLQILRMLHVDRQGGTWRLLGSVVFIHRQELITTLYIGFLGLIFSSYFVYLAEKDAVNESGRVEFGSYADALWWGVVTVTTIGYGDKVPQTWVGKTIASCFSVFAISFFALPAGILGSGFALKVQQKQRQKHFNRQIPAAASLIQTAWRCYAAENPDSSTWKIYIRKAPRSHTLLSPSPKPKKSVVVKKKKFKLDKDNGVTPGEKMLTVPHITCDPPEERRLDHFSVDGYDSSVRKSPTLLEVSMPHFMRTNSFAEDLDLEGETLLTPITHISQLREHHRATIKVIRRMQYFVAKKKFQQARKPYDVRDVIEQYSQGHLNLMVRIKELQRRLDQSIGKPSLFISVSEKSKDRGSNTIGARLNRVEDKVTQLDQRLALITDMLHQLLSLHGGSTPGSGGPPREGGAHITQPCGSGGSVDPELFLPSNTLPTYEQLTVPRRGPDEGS
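assay system = CHO-K1 cells stably expressing KCNQ1 | medium = assay buffer, equal DMSO in all wells | timing = 37 °C overnight plating, 90-min dark dye load, 20-min compound pretreatment | measured by = kinetic FluxOR thallium fluorescence, 10-s 1-Hz baseline, 110-s post-stimulus read | measure = fluorescence change relative to baseline, converted to B score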
Kir21 block = inhibitors of mouse Kir2.1 inward-rectifier potassium channel. 310,000 tested, 0.85% active. HEK293-Kir2.1, FluxOR thallium flux fluorescence; stronger effect = lower value. Inward rectifier potassium channel 2 (Mus musculus), P35561. B-score at 10 µM;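 active means fluorescence ratio B-score at or below minus 3 SD of library scores, with starting-brightness B-score within 2 SD, cut at about -4.2 in these data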;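 further: channel flux triggered by added potassium and thallium sulfate stimulus; B-score of peak minus minimum fluorescence over baseline after thallium stimulus; more negative B-score means stronger Kir2.1 block with less thallium influx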
KCNQ1 block = inhibitors of human KCNQ1 channel, primary screen, cell-based, thallium flux, high-throughput. CHO-K1 KCNQ1, FluxOR thallium flux fluorescence; stronger effect = higher value. B-score at 10 µM. 310,000 tested, 1.3% active;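 active means compounds whose thallium flux B-score, printed positive for inhibition, exceeds three library SD while starting fluorescence stays within three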;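 further: channel opened by potassium depolarization with thallium stimulus after 20 min compound exposure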
KCNK9 block = KCNK9 potassium channel inhibitors, primary screen, HEK293 cells, thallium flux. Potassium channel subfamily K member 9 (Homo sapiens), Q9NPC2. FluxOR thallium flux fluorescence; stronger effect = lower value. B-score at 10 µM. 310,000 tested, 1.2% active. AID 488922, 2010;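 active means ratio B-score over 3 SD below the library mean, with starting fluorescence within 5 SD of its mean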;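 further: negative B-score means less thallium flux so channel inhibition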
KCNK3 block = human KCNK3 channel inhibitors, primary screen, CHO cells, FluxOR thallium flux, B-score. B-score at 10 µM. FluxOR fluorescence; stronger effect = lower value. Potassium channel subfamily K member 3 (Homo sapiens), O14649. AID 602410, 2012. 340,000 tested, 0.84% active;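 active means B-score under library mean minus 4 SD, starting fluorescence ratio at most library mean plus 5 SD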;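 further: more negative B-score means stronger inhibition of thallium flux through KCNK3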
KCNQ1 inh valid = KCNQ1 potassium channel inhibitors, confirmation, cell-based, Tl flux, duplicate; shares compounds with KCNQ1 block; KCNQ1 cell line, FluxOR thallium flux fluorescence; inhibition, % at 10 µM; 1,600 tested, 93% active; AID 588353, 2011;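 active means primary screen active, with duplicate mean exceeding buffer control mean plus 3 SD of buffer wells, cut at about 28% in these data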;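 further: 0% = buffer control ratio and 100% = XE991 inhibitor control ratio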
CHO KCNQ1 ctr = thallium flux effects in parental CHO cells, counter-screen for KCNQ1 inhibitor project, cell-based, Tl flux | parental CHO-K1, FluxOR thallium flux fluorescence ratio; stronger effect = lower value; zero means no signal rise above baseline | shares compounds with KCNQ1 block | fluorescence ratio (Tl flux) at 10 µM | 1,600 tested, 21% active;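 active means mean of duplicate thallium-flux fluorescence ratios in parental host cells more than 5 SD below the buffer control mean, cut at about 0.38 in these data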;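 further: ratio is peak minus minimum fluorescence divided by baseline fluorescence; actives read low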
KCNQ1 APC inh = KCNQ1 channel inhibitors, confirmation, orthogonal assay, cell-based, automated electrophysiology. shares compounds with KCNQ1 block. KCNQ1-CHO cells, automated patch clamp current. calls only at 10 µM. 490 tested, 20% active;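 active means KCNQ1 current drop exceeding 3 SD of negative control wells, seen in both duplicate runs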;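 further: steady state current during a 2 s step from -80 to +40 mV; negative values mean current inhibition and positive values mean potentiation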
KCNQ2 inh = KCNQ2 channel inhibition, selectivity assay for KCNQ1 inhibitor project, cell-based; shares compounds with KCNQ1 block; KCNQ2 cells, FluxOR thallium flux fluorescence; inhibition, % at 10 µM; 1,600 tested, 71% active;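 active means mean percent inhibition of the KCNQ2 thallium signal more than 5 SD above the buffer-only control wells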;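 further: KCNQ2 expressed in CHO cells; 0% = buffer control wells and 100% = XE-991 inhibitor control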
KCNQ1-KCNE1 inh = KCNQ1/KCNE1 channel inhibition, selectivity assay for KCNQ1 inhibitor project, CHO-K1 cells, thallium flux, FluxOR. shares compounds with KCNQ1 block. FluxOR thallium flux fluorescence. inhibition, % at 10 µM. 1,600 tested, 77% active;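 active means mean percent inhibition of duplicate wells above the buffer-only control mean plus 3 SD of those controls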;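 further: 0% = buffer only wells and 100% = XE-991 inhibitor control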
Starred values were filed as active, the others as inactive; i = inactive; nt = not tested or not shown; + = active, no number.

SMILES | hERG protect | KCNQ1 act | Kir21 block | KCNQ1 block | KCNK9 block | KCNK3 block | KCNQ1 inh valid | CHO KCNQ1 ctr | KCNQ2 inh | KCNQ1-KCNE1 inh | others
COc1ccc(NC(=O)c2ccc(CN3CCN(c4ccccc4)CC3)cc2)cc1 | -4 | i | -0.29 | 6* | i | i | 0 | 0.5 | i | i
COC(=O)c1cc(NC(=O)c2cccs2)ccc1N1CCOCC1 | -22 | i | 0.77 | i | i | i | nt | nt | nt | nt
O=C1OC(C(=O)NCc2ccccc2)Cc2ccccc21 (stereo not drawn) | -16 | i | 1.6 | i | i | i | nt | nt | nt | nt
CC(C)(C)C#CCn1c(/C=[N+](\[O-])C2CCCCC2)nc2ccccc21 | -4 | i | -0.08 | i | i | i | nt | nt | nt | nt
Cn1c(O)c(/C=N/NC(=O)c2cc3ccccc3cc2O)c2ccccc21 | -24 | i | -6.3 | 17* | i | i | 101* | 0.32* | i | i
COc1ccc(N(CC(=O)N2CCN(c3cccc(C)c3C)CC2)S(=O)(=O)c2c(C)noc2C)cc1 | -10 | i | 1.4 | i | i | i | nt | nt | nt | nt
CCC(C)NC(=O)CCc1c(C)nc2nc(-c3cc(OC)cc(OC)c3)nn2c1C (stereo not drawn) | -11 | i | -0.02 | 8* | i | i | + | 0.51 | i | i | KCNQ1 APC inh=i
CCn1c(=O)c2cc(C(=O)N(C)CC(OC)OC)sc2c2ccccc21 | -8 | i | 0.68 | i | i | i | nt | nt | nt | nt
S=C(NCc1cccs1)Nc1cc(Cl)cc(Cl)c1 | -10 | i | 1.9 | 6* | i | i | 34* | 0.54 | 78%* | i
Cc1csc2ncnc(N3CCN(C(=S)Nc4ccc(C(F)(F)F)cc4)CC3)c12 | -7 | i | -1.3 | 10* | i | i | 112* | 0.47 | 74%* | 94%* | KCNQ1 APC inh=i
O=S(=O)(Nc1c(O)ccc2ccccc12)c1ccccc1 | -11 | i | -0.89 | 11* | i | i | 56* | 0.53 | i | 90%*
O=S(=O)(Nc1c(O)ccc2ccccc12)c1cccc2ccccc12 | -20 | i | 2.1 | 11* | i | i | 32* | 0.47 | i | 90%*
O=C(COc1cccc(C(F)(F)F)c1)Nc1ccc(S(=O)(=O)N2CCCCC2)cc1 | -7 | i | -0.59 | 8* | i | i | 107* | 0.5 | 99%* | 67%* | KCNQ1 APC inh=i
C=CCOc1cccc(NC(=O)c2ccccc2SC)c1 | -11 | i | -0.87 | i | i | i | nt | nt | nt | nt

From PubChem BioAssay
